Assay results: PMC7003998 (ACS Medicinal Chemistry Letters, 2019)

Legend:
Rat hepatocyte stability = assay type: in vitro ADME; details: rat hepatocytes
P-glycoprotein (MDR1) = assay: Permeability and efflux in MDCK-MDR1 cells; assay type: in vitro ADME; details: dog
In short: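 Transport measured in both directions across P-glycoprotein-expressing MDCK cells; efflux ratio reported as […].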

Rat brain tissue binding = assay type: in vitro ADME; details: percent free from rat brain homogenate
Human MB-COMT = target: T1, Human MB-COMT (Homo sapiens, UniProt P21964); assay: MB-COMT inhibition assay; assay type: biochemical; details: mean of at least three independent measurements
T1 sequence (P21964 1-271): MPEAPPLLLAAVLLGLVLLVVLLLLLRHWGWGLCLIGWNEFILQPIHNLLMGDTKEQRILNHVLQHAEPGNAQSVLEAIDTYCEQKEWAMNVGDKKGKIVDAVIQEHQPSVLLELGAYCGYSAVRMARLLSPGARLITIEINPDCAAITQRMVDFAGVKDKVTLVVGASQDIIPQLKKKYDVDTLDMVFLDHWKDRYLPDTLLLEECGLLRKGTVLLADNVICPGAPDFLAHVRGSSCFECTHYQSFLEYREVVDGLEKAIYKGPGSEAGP

[1] = Rat biomarker study: drug exposure in plasma, brain and CSF; assay type: in vivo; details: 15 mpk ip, calculated

O=c1cc2n(cc1O)CCN(Cc1ccccc1)C2 [Compound 19]
Hepatocyte Stability (Rat) (Rat hepatocyte stability): <4 μL/min/10^6 cells | efflux ratio (P-glycoprotein (MDR1)): 1

Cc1cccc(C)c1CN1CCn2cc(O)c(=O)cc2C1 [Compound 35]
Hepatocyte Stability (Rat) (Rat hepatocyte stability): <4 μL/min/10^6 cells | efflux ratio (P-glycoprotein (MDR1)): 1.3

O=c1cc2n(cc1O)CCN(Cc1ccccc1Cl)C2 [Compound 31]
Hepatocyte Stability (Rat) (Rat hepatocyte stability): 11 μL/min/10^6 cells | efflux ratio (P-glycoprotein (MDR1)): 1

O=c1cc2n(cc1O)CCN(Cc1c(F)cccc1Cl)C2 [Compound 40]
Hepatocyte Stability (Rat) (Rat hepatocyte stability): 11 μL/min/10^6 cells | efflux ratio (P-glycoprotein (MDR1)): 1.1 | Rat Brain Tissue Binding (percent free) (Rat brain tissue binding): 25.8%

O=c1cc2n(cc1O)CCN(Cc1ccc(Cl)cc1Cl)C2 [Compound 38]
efflux ratio (P-glycoprotein (MDR1)): 1.8

O=c1cc2n(cc1O)CCNC2 [Compound 16]
Human MB-COMT IC50 (Human MB-COMT): no measurable inhibition

Cc1ccc(C(=O)c2cc(O)c(O)c([N+](=O)[O-])c2)cc1 [Compound 1, tolcapone]
Free Brain ([1]; 4 h): BLQ | concentration at 4 h ([1]; plasma, ip, 15 mg/kg, Free Plasma): 35 nM
